Experimental data published in ChEMBL document CHEMBL4715738, “In Vitro Antibacterial Activity of Curcumin-Polymyxin B Combinations against Multidrug-Resistant Bacteria Associated with Traumatic Wound Infections” (J Nat Prod, 2016).

How the values were obtained:
Staphylococcus aureus [1] = experiment: Antibacterial activity against vancomycin-intermediate resistant Staphylococcus aureus Mu50 assessed as reduction in bacterial growth incubated for 24 hrs in presence of polymyxin B; assay type: functional
Staphylococcus aureus [2] = experiment: Antibacterial activity against Staphylococcus aureus ATCC 25923 assessed as reduction in bacterial growth incubated for 24 hrs in presence of polymyxin B; assay type: functional
Streptococcus pyogenes [3] = experiment: Antibacterial activity against Streptococcus pyogenes SPY2 assessed as reduction in bacterial growth incubated for 24 hrs in presence of polymyxin B; assay type: functional
Acinetobacter baumannii [4] = experiment: Antibacterial activity against Acinetobacter baumannii AB12 harboring OXA-23 assessed as reduction in bacterial growth incubated for 24 hrs in presence of polymyxin B; assay type: functional
Acinetobacter baumannii [5] = experiment: Antibacterial activity against Acinetobacter baumannii NCTC 19606 assessed as reduction in bacterial growth incubated for 24 hrs in presence of polymyxin B; assay type: functional
[6] = test system: Stenotrophomonas maltophilia; experiment: Antibacterial activity against Stenotrophomonas maltophilia SMS01 assessed as reduction in bacterial growth incubated for 24 hrs in presence of polymyxin B; assay type: functional
[7] = test system: Stenotrophomonas maltophilia; experiment: Antibacterial activity against Stenotrophomonas maltophilia NCTC 10258 assessed as reduction in bacterial growth incubated for 24 hrs in presence of polymyxin B; assay type: functional
Pseudomonas aeruginosa [8] = experiment: Antibacterial activity against Pseudomonas aeruginosa ATCC 27853 assessed as log reduction in colony forming units at 0.5 fold MIC measured after 24 hrs by time kill assay; assay type: functional; conditions: in the assay text read “1 fold MIC” for “0.5 fold MIC”
In short: (§1)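 Time-kill in Mueller-Hinton 2 broth. Inoculum was a 1/1000 dilution of a 16 h overnight culture, about 10^6 CFU/mL, 10 mL per tube. Arms were each agent alone at ×1 MIC, or the combination at ×1 MIC plus ×0.5 MIC partner. Incubated at 37 °C with continuous agitation for 24 h. Samples taken at 0, 2, 4, 6 and 24 h, serially diluted and plated on IsoSensitest agar for CFU counts.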

Staphylococcus aureus [9] = experiment: Bactericidal activity against methicillin-resistant Staphylococcus aureus NCTC 12493 assessed as log reduction in colony forming units at 0.5 fold MIC measured after 24 hrs in presence of polymyxin B at MIC by time kill assay; assay type: functional
In short: (§2)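 Time-kill in 10 mL Mueller-Hinton 2 broth, 37 °C with continuous agitation, 24 h. Inoculum was a 1/1000 dilution of a 16 h overnight culture, about 10^6 CFU/mL. Single agents at 1× MIC; combination at 1× MIC polymyxin B plus 0.5× MIC curcumin. Samples at 0, 2, 4, 6 and 24 h were serially diluted and plated on IsoSensitest agar for CFU/mL.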

Staphylococcus aureus [10] = experiment: Bactericidal activity against methicillin-resistant Staphylococcus aureus NCTC 12493 assessed as bacterial cell death at 0.5 fold MIC measured after 4 to 6 hrs hrs in presence of polymyxin B at MIC by time kill assay relative to control; assay type: functional; conditions: time 4-6 hrs; in short: as §2
Escherichia coli [11] = experiment: Potentiation of polymyxin B-induced antibacterial activity against Escherichia coli EC2 harboring CTX-M-15 assessed as fold reduction in polymyxin B MIC measured after 24 hrs […] checkerboard assay; assay type: functional
In short: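 Combination MICs from the checkerboard used for FICI calculation. Where no MIC was reached, the dilution above the top dose was used in the FICI. Run in triplicate; mean values reported.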

Escherichia coli [12] = experiment: Potentiation of polymyxin B-induced antibacterial activity against Escherichia coli EC204 harboring NDM-1 assessed as fold reduction in polymyxin B MIC measured after 24 hrs in presence of polymyxin B by checkerboard assay; assay type: functional
Enterococcus faecalis = experiment: Potentiation of polymyxin B-induced antibacterial activity against Enterococcus faecalis ATCC 29212 assessed as fold reduction in polymyxin B MIC measured after 24 hrs in presence of polymyxin B by checkerboard assay
Enterococcus faecium [13] = experiment: Antibacterial activity against vancomycin-resistant Enterococcus faecium OEF65 assessed as reduction in bacterial growth incubated for 24 hrs in presence of curcumin; assay type: functional
Staphylococcus aureus [14] = experiment: Antibacterial activity against vancomycin-intermediate resistant Staphylococcus aureus Mu50 assessed as reduction in bacterial growth incubated for 24 hrs in presence of curcumin; assay type: functional
Escherichia coli [15] = experiment: Antibacterial activity against Escherichia coli EC2 harboring CTX-M-15 assessed as reduction in bacterial growth incubated for 24 hrs in presence of curcumin; assay type: functional
Acinetobacter baumannii [16] = experiment: Antibacterial activity against Acinetobacter baumannii AB12 harboring OXA-23 assessed as reduction in bacterial growth incubated for 24 hrs in presence of curcumin; assay type: functional
Pseudomonas aeruginosa [17] = experiment: Antibacterial activity against Pseudomonas aeruginosa PA14 assessed as reduction in bacterial growth incubated for 24 hrs in presence of curcumin; assay type: functional
Pseudomonas aeruginosa [18] = experiment: Antibacterial activity against Pseudomonas aeruginosa ATCC 27853 assessed as reduction in bacterial growth incubated for 24 hrs in presence of curcumin; assay type: functional
[19] = test system: Stenotrophomonas maltophilia; experiment: Antibacterial activity against Stenotrophomonas maltophilia SMS01 assessed as reduction in bacterial growth incubated for 24 hrs in presence of curcumin; assay type: functional
[20] = test system: Stenotrophomonas maltophilia; experiment: Antibacterial activity against Stenotrophomonas maltophilia SMB07 assessed as reduction in bacterial growth incubated for 24 hrs in presence of curcumin; assay type: functional
[21] = test system: Stenotrophomonas maltophilia; experiment: Antibacterial activity against Stenotrophomonas maltophilia NCTC 10258 assessed as reduction in bacterial growth incubated for 24 hrs in presence of curcumin; assay type: functional
Enterococcus faecium [22] = experiment: Synergistic antibacterial activity against vancomycin-resistant Enterococcus faecium OEF42 assessed as fractional inhibitory concentration index measured after 24 hrs in presence of curcumin by checkerboard assay; assay type: functional
In short: (§3)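 FICI was derived from checkerboard MICs. Synergy was defined as FICI ≤ 0.5 and additive as FICI > 0.5−4.0. Where an MIC was not reached, the dilution above the maximum dose was used in the FICI calculation. Experiments were run in triplicate and reported as means.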

Streptococcus pyogenes [23] = experiment: Synergistic antibacterial activity against Streptococcus pyogenes SPY2 assessed as fractional inhibitory concentration index measured after 24 hrs in presence of curcumin by checkerboard assay; assay type: functional
In short: (§4)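 FICI calculated from combination MICs; ≤0.5 taken as synergy and >0.5–4.0 as additive. Where an MIC was not reached, the dilution above the highest concentration tested was used in the calculation. Run in triplicate and reported as means.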

Acinetobacter baumannii [24] = experiment: Synergistic antibacterial activity against Acinetobacter baumannii AB14 harboring OXA-23 clone 1 assessed as fractional inhibitory concentration index measured after 24 hrs in presence of curcumin by checkerboard assay; assay type: functional; in short: as §3
Pseudomonas aeruginosa [25] = experiment: Synergistic antibacterial activity against Pseudomonas aeruginosa PA30 harboring VIM-2 assessed as fractional inhibitory concentration index measured after 24 hrs in presence of curcumin by checkerboard assay; assay type: functional; in short: as §3
Pseudomonas aeruginosa [26] = experiment: Synergistic antibacterial activity against Pseudomonas aeruginosa ATCC 27853 assessed as fractional inhibitory concentration index measured after 24 hrs in presence of curcumin by checkerboard assay; assay type: functional; in short: as §4
[27] = test system: Stenotrophomonas maltophilia; experiment: Synergistic antibacterial activity against Stenotrophomonas maltophilia SMS01 assessed as fractional inhibitory concentration index measured after 24 hrs in presence of curcumin by checkerboard assay; assay type: functional; in short: as §4
[28] = test system: Stenotrophomonas maltophilia; experiment: Synergistic antibacterial activity against Stenotrophomonas maltophilia NCTC 10258 assessed as fractional inhibitory concentration index measured after 24 hrs in presence of curcumin by checkerboard assay; assay type: functional; in short: as §4
Acinetobacter baumannii [29] = experiment: Antibacterial activity against Acinetobacter baumannii NCTC 19606 assessed as log reduction in colony forming units at MIC measured after 6 hrs by time kill assay; assay type: functional; in short: as §1

## COc1cc(/C=C/C(=O)CC(=O)/C=C/c2ccc(O)c(OC)c2)ccc1O [CURCUMIN]
Staphylococcus aureus [1]
  MIC: 43 µM
Staphylococcus aureus [2]
  MIC: 87 µM
Streptococcus pyogenes [3]
  MIC: 22 µM
Acinetobacter baumannii [4]
  MIC: 87 µM
Acinetobacter baumannii [5]
  MIC: 22 µM
[6]
  MIC: 22 µM
[7]
  MIC: 22 µM
Pseudomonas aeruginosa [8]
  Activity: 2 log10CFU/ml
Staphylococcus aureus [9]
  Activity: >3 log10CFU/ml
Staphylococcus aureus [10]
  Activity: 100%
Escherichia coli [11]
  fold change (FC): 3
Escherichia coli [12]
  fold change (FC): 3
Enterococcus faecalis
  fold change (FC): 3

## CC[C@H](C)CCCCC(=O)N[C@@H](CCN)C(=O)N[C@H](C(=O)N[C@@H](CCN)C(=O)N[C@H]1CCNC(=O)[C@H]([C@@H](C)O)NC(=O)[C@H](CCN)NC(=O)[C@H](CCN)NC(=O)[C@H](CC(C)C)NC(=O)[C@@H](Cc2ccccc2)NC(=O)[C@H](CCN)NC1=O)[C@@H](C)O.O=S(=O)(O)O
Enterococcus faecium [13]
  MIC: 1.5 µM
Staphylococcus aureus [14]
  MIC: 1.5 µM
Escherichia coli [15]
  MIC: 0.024 µM
Acinetobacter baumannii [16]
  MIC: 0.024 µM
Pseudomonas aeruginosa [17]
  MIC: 0.012 µM
Pseudomonas aeruginosa [18]
  MIC: 0.006 µM
[19]
  MIC: 0.024 µM
[20]
  MIC: 0.0313 µM
[21]
  MIC: 0.008 µM
Enterococcus faecium [22]
  fractional inhibitory concentration index (FICI): 0.094
Streptococcus pyogenes [23]
  fractional inhibitory concentration index (FICI): 0.188
Acinetobacter baumannii [24]
  fractional inhibitory concentration index (FICI): 0.375
Pseudomonas aeruginosa [25]
  fractional inhibitory concentration index (FICI): 0.563
Pseudomonas aeruginosa [26]
  fractional inhibitory concentration index (FICI): 0.079
[27]
  fractional inhibitory concentration index (FICI): 0.012
[28]
  fractional inhibitory concentration index (FICI): 0.012
Acinetobacter baumannii [29]
  Activity: 2 log10CFU/ml
